In ChEMBL document CHEMBL4138085, “Design, synthesis and antimicrobial evaluation of novel benzimidazole-incorporated sulfonamide analogues” (Eur J Med Chem, 2017):
≈ marks a conversion by molar mass, not a printed value.

What was measured:
[1] = system: Staphylococcus aureus; assay: Antibacterial activity against Staphylococcus aureus ATCC 25923 after 24 hrs by NCCLS two fold broth microdilution method; type: functional; conditions: ATCC 25923, 24 h
Outline: (§1)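 Two-fold serial broth microdilution in 96-well plates following NCCLS. Compounds were dissolved in DMSO as stocks, then diluted in Mueller–Hinton broth to final concentrations of 0.5–512 µg/mL. Plates were inoculated and incubated at 37 °C for 24 h, with growth read visually and spectrophotometrically. MIC was taken as the lowest concentration giving complete growth inhibition. Run in triplicate, with a DMSO-plus-inoculum solvent control.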

[2] = system: Staphylococcus aureus; assay: Antibacterial activity against methicillin-resistant Staphylococcus aureus N315 after 24 hrs by NCCLS two fold broth microdilution method; type: functional; conditions: N315, 24 h
Outline: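 Two-fold serial broth microdilution per NCCLS. Chloromycin and norfloxacin as reference drugs; DMSO with inoculum, no drug, as solvent control. Incubation 37 °C for 24 h. Growth read visually and spectrophotometrically. MIC is the lowest concentration completely inhibiting growth; triplicate.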

[3] = system: Bacillus subtilis; assay: Antibacterial activity against Bacillus subtilis ATCC 21216 after 24 hrs by NCCLS two fold broth microdilution method; type: functional; conditions: ATCC 21216, 24 h; outline: as §1
[4] = system: Micrococcus luteus; assay: Antibacterial activity against Micrococcus luteus ATCC 4698 after 24 hrs by NCCLS two fold broth microdilution method; type: functional; conditions: NCTC 2665, 24 h; outline: as §1
[5] = system: Bacillus; assay: Antibacterial activity against Bacillus proteus ATCC 13315 after 24 hrs by NCCLS two fold broth microdilution method; type: functional; conditions: ATCC 13315, 24 h; outline: as §1
[6] = system: Escherichia coli; assay: Antibacterial activity against Escherichia coli ATCC 8099 after 24 hrs by NCCLS two fold broth microdilution method; type: functional; conditions: ATCC 8099, 24 h
Outline: (§2)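 Two-fold serial broth microdilution in 96-well plates following NCCLS. Plates were inoculated and incubated at 37 °C for 24 h, with growth read visually and spectrophotometrically. MIC was taken as the lowest concentration giving complete growth inhibition. Run in triplicate, with a DMSO-plus-inoculum solvent control.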

[7] = system: Pseudomonas aeruginosa; assay: Antibacterial activity against Pseudomonas aeruginosa ATCC 27853 after 24 hrs by NCCLS two fold broth microdilution method; type: functional; conditions: ATCC 27853, 24 h; outline: as §2
[8] = system: Salmonella typhi; assay: Antibacterial activity against Bacillus typhi after 24 hrs by NCCLS two fold broth microdilution method; type: functional, Salmonella enterica subsp. enterica serovar Typhi; conditions: Salmonella enterica
Outline: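 Two-fold serial broth microdilution per NCCLS. DMSO stocks diluted in Mueller–Hinton broth to 512, 256, 128, 64, 32, 16, 8, 4, 2, 1, 0.5 µg/mL. Chloromycin and norfloxacin as reference drugs; DMSO with inoculum, no drug, as solvent control. Incubation 37 °C for 24 h. Growth read visually and spectrophotometrically. MIC is the lowest concentration completely inhibiting growth; triplicate.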

[9] = system: Candida albicans; assay: Antifungal activity against Candida albicans ATCC 76615 after 24 hrs by NCCLS two fold broth microdilution method; type: functional; conditions: ATCC 76615, 24 h
Outline: (§3)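 Two-fold serial microdilution following NCCLS. A spore suspension in sterile distilled water was prepared from one-day-old cultures grown on Sabouraud agar and adjusted to a final 1–5 × 10^3 spores/mL. DMSO stocks were diluted in RPMI 1640 to eleven concentrations (0.5–512 µg/mL), inoculated and held at 35 °C for 24 h. Growth was read visually and spectrophotometrically, MIC was the lowest concentration with complete inhibition, and runs were in triplicate.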

[10] = system: Pichia norvegensis; assay: Antifungal activity against Candida mycoderma after 24 hrs by NCCLS two fold broth microdilution method; type: functional
[11] = system: Cyberlindnera jadinii; assay: Antifungal activity against Candida utilis after 24 hrs by NCCLS two fold broth microdilution method; type: functional; conditions: Williopsis jadinii; outline: as §3
[12] = system: Saccharomyces cerevisiae; assay: Antifungal activity against Saccharomyces cerevisiae after 24 hrs by NCCLS two fold broth microdilution method; type: functional; outline: as §3
[13] = system: Aspergillus flavus; assay: Antifungal activity against Aspergillus flavus after 24 hrs by NCCLS two fold broth microdilution method; type: functional; outline: as §3

Structure (SMILES) | MIC [1] [µg/mL] | MIC [2] [µg/mL] | MIC [3] [µg/mL] | MIC [4] [µg/mL] | MIC [5] [µg/mL] | MIC [6] [µg/mL] | MIC [7] [µg/mL] | MIC [8] [µg/mL] | MIC [9] [µg/mL] | MIC [10] [µg/mL] | MIC [11] [µg/mL] | MIC [12] [µg/mL] | MIC [13] [µg/mL]
Nc1ccc(S(=O)(=O)Cc2nc3ccccc3n2Cc2ccccc2Cl)cc1 | 16 (≈ 38.8 µM) | 32 (≈ 77.7 µM) | 16 (≈ 38.8 µM) | 64 (≈ 155 µM) | 256 (≈ 621 µM) | 128 (≈ 311 µM) | 16 (≈ 38.8 µM) | 16 (≈ 38.8 µM) | 16 (≈ 38.8 µM) | 512 (≈ 1240 µM) | 512 (≈ 1240 µM) | 512 (≈ 1240 µM) | 32 (≈ 77.7 µM)
Nc1ccc(S(=O)(=O)Cc2nc3ccccc3n2Cc2cccc(F)c2)cc1 | 512 (≈ 1290 µM) | 128 (≈ 324 µM) | 512 (≈ 1290 µM) | 512 (≈ 1290 µM) | 256 (≈ 647 µM) | 128 (≈ 324 µM) | 512 (≈ 1290 µM) | 512 (≈ 1290 µM) | 128 (≈ 324 µM) | 512 (≈ 1290 µM) | 512 (≈ 1290 µM) | 8 (≈ 20.2 µM) | 256 (≈ 647 µM)
OC(Cn1cncn1)(Cn1cncn1)c1ccc(F)cc1F [FLUCONAZOLE] | – | – | – | – | – | – | – | – | 1 (≈ 3.27 µM) | 4 (≈ 13.1 µM) | 8 (≈ 26.1 µM) | 16 (≈ 52.2 µM) | 256 (≈ 836 µM)
CC(=O)Nc1ccc(S(=O)(=O)Cc2nc3ccccc3[nH]2)cc1 | 32 (≈ 97.2 µM) | 128 (≈ 389 µM) | 32 (≈ 97.2 µM) | 128 (≈ 389 µM) | 64 (≈ 194 µM) | 64 (≈ 194 µM) | 32 (≈ 97.2 µM) | 128 (≈ 389 µM) | 32 (≈ 97.2 µM) | 64 (≈ 194 µM) | 16 (≈ 48.6 µM) | 32 (≈ 97.2 µM) | 128 (≈ 389 µM)
Nc1ccc(S(=O)(=O)Cc2nc3ccccc3n2Cc2ccc(F)cc2)cc1 | 16 (≈ 40.5 µM) | 512 (≈ 1290 µM) | 512 (≈ 1290 µM) | 512 (≈ 1290 µM) | 128 (≈ 324 µM) | 256 (≈ 647 µM) | 16 (≈ 40.5 µM) | 16 (≈ 40.5 µM) | 32 (≈ 80.9 µM) | 512 (≈ 1290 µM) | 128 (≈ 324 µM) | 32 (≈ 80.9 µM) | 256 (≈ 647 µM)
CCCCCCCCCCn1c(CS(=O)(=O)c2ccc(NC(C)=O)cc2)nc2ccccc21 | 512 (≈ 1090 µM) | 512 (≈ 1090 µM) | 512 (≈ 1090 µM) | 512 (≈ 1090 µM) | 512 (≈ 1090 µM) | 512 (≈ 1090 µM) | 512 (≈ 1090 µM) | 512 (≈ 1090 µM) | 512 (≈ 1090 µM) | 512 (≈ 1090 µM) | 16 (≈ 34.1 µM) | 512 (≈ 1090 µM) | 512 (≈ 1090 µM)
CCCCCCCCCCCCCCCCCCn1c(CS(=O)(=O)c2ccc(N)cc2)nc2ccccc21 | 512 (≈ 948 µM) | 512 (≈ 948 µM) | 512 (≈ 948 µM) | 256 (≈ 474 µM) | 512 (≈ 948 µM) | 512 (≈ 948 µM) | 512 (≈ 948 µM) | 512 (≈ 948 µM) | 512 (≈ 948 µM) | 64 (≈ 119 µM) | 512 (≈ 948 µM) | 64 (≈ 119 µM) | 512 (≈ 948 µM)
Nc1ccc(S(=O)(=O)Cc2nc3ccccc3n2Cc2ccc(Cl)cc2)cc1 | 256 (≈ 621 µM) | 256 (≈ 621 µM) | 8 (≈ 19.4 µM) | 8 (≈ 19.4 µM) | 256 (≈ 621 µM) | 64 (≈ 155 µM) | 256 (≈ 621 µM) | 512 (≈ 1240 µM) | 256 (≈ 621 µM) | 16 (≈ 38.8 µM) | 32 (≈ 77.7 µM) | 64 (≈ 155 µM) | 128 (≈ 311 µM)
O=C(N[C@H](CO)[C@H](O)c1ccc([N+](=O)[O-])cc1)C(Cl)Cl [CHLORAMPHENICOL] | 8 (≈ 24.8 µM) | – | 32 (≈ 99 µM) | 8 (≈ 24.8 µM) | 32 (≈ 99 µM) | – | – | 32 (≈ 99 µM) | – | – | – | – | –
CCCCCCCCCCCCn1c(CS(=O)(=O)c2ccc(N)cc2)nc2ccccc21 | 512 (≈ 1120 µM) | 512 (≈ 1120 µM) | 512 (≈ 1120 µM) | 256 (≈ 562 µM) | 512 (≈ 1120 µM) | 512 (≈ 1120 µM) | 512 (≈ 1120 µM) | 512 (≈ 1120 µM) | 512 (≈ 1120 µM) | 512 (≈ 1120 µM) | 512 (≈ 1120 µM) | 256 (≈ 562 µM) | 512 (≈ 1120 µM)
Nc1ccc(S(=O)(=O)Cc2nc3ccccc3n2Cc2ccc(Cl)cc2Cl)cc1 | 8 (≈ 17.9 µM) | 128 (≈ 287 µM) | 32 (≈ 71.7 µM) | 64 (≈ 143 µM) | 128 (≈ 287 µM) | 16 (≈ 35.8 µM) | 32 (≈ 71.7 µM) | 128 (≈ 287 µM) | 16 (≈ 35.8 µM) | 512 (≈ 1150 µM) | 2 (≈ 4.48 µM) | 256 (≈ 574 µM) | 4 (≈ 8.96 µM)
CCCn1c(CS(=O)(=O)c2ccc(NC(C)=O)cc2)nc2ccccc21 | 128 (≈ 345 µM) | 64 (≈ 172 µM) | 16 (≈ 43.1 µM) | 256 (≈ 689 µM) | 64 (≈ 172 µM) | 128 (≈ 345 µM) | 128 (≈ 345 µM) | 32 (≈ 86.1 µM) | 64 (≈ 172 µM) | 16 (≈ 43.1 µM) | 64 (≈ 172 µM) | 16 (≈ 43.1 µM) | 128 (≈ 345 µM)
CCCCCCn1c(CS(=O)(=O)c2ccc(N)cc2)nc2ccccc21 | 128 (≈ 345 µM) | 512 (≈ 1380 µM) | 512 (≈ 1380 µM) | 512 (≈ 1380 µM) | 256 (≈ 689 µM) | 512 (≈ 1380 µM) | 128 (≈ 345 µM) | 512 (≈ 1380 µM) | 512 (≈ 1380 µM) | 512 (≈ 1380 µM) | 512 (≈ 1380 µM) | 512 (≈ 1380 µM) | 512 (≈ 1380 µM)
CC(=O)Nc1ccc(S(=O)(=O)Cc2nc3ccccc3n2Cc2cccc(Cl)c2)cc1 | 32 (≈ 70.5 µM) | 128 (≈ 282 µM) | 128 (≈ 282 µM) | 64 (≈ 141 µM) | 128 (≈ 282 µM) | 64 (≈ 141 µM) | 256 (≈ 564 µM) | 128 (≈ 282 µM) | 512 (≈ 1130 µM) | 256 (≈ 564 µM) | 512 (≈ 1130 µM) | 128 (≈ 282 µM) | 256 (≈ 564 µM)
CCn1cc(C(=O)O)c(=O)c2cc(F)c(N3CCNCC3)cc21 [NORFLOXACIN] | 8 (≈ 25.1 µM) | 1 (≈ 3.13 µM) | 2 (≈ 6.26 µM) | 1 (≈ 3.13 µM) | 4 (≈ 12.5 µM) | 1 (≈ 3.13 µM) | 1 (≈ 3.13 µM) | 1 (≈ 3.13 µM) | – | – | – | – | –
